Measured values as given in ChEMBL document CHEMBL1122617, “6,7-Dihydroxy-3-chromanamine: synthesis and pharmacological activity of an oxygen isostere of the dopamine agonist 6,7-dihydroxy-2-aminotetralin” (J Med Chem, 1984).

Key:
Rattus norvegicus [1] = species: Rattus norvegicus; assay: Concentration required to reduce the specific binding of [3H]NPA by 50% to rat corpus striatum; assay type: functional, organism-based
Procedure, shortened: (§1)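 Male rat (200-225 g) striatal homogenate, 2.5 mg wet weight per tube, in 15 mM Tris-HCl pH 7.5 with 1 mM EDTA and 0.01% ascorbic acid. [3H]NPA 0.50 nM final, 25 °C for 20 min. Nonspecific binding with 1 μM d-butaclamol. Displacer tested over 10⁻¹¹–10⁻⁵ M in triplicate. IC50 = 50% reduction of specific binding, mean ± SEM of three experiments.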

[2] = Partition coefficient (logP); assay type: physicochemical; details: octanol/water
Procedure, shortened: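 Log P measured in octanol-phosphate buffer at pH 7.4. Phases analysed by the same HPLC-electrochemical method. Mean ± SD, n = 6.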

Rattus norvegicus [3] = species: Rattus norvegicus; assay: Binding affinity to rat corpus striatum was determined using [3H]NPA as radioligand; assay type: functional; procedure, shortened: as §1
Rattus norvegicus [4] = assay: Effect on DA metabolism was determined by measuring concentration of DA at a time interval of 15 minutes after ip administration of 100 umol/kg of compound; assay type: functional, organism-based
Procedure, shortened: (§2)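 Female rats (180-200 g) given 100 μmol/kg ip in saline with 0.1% sodium metabisulfite, killed at 15 or 45 min. Striatum frozen on dry ice and kept at -80 °C. DA, DOPAC and HVA isolated on Sephadex G-10, then measured by reversed-phase C18 HPLC with amperometric detection. Control cerebellum used as blank. Not corrected for recovery (86-89%). Mean ± SEM.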

Rattus norvegicus [5] = assay: Effect on 6,7-dihydroxy-3-chromanamine metabolism was determined by measuring concentration of 6,7-dihydroxy-3-chromanamine at a time interval of 15 min after ip administration of 100 umol/kg of compound; assay type: functional, organism-based
Procedure, shortened: (§3)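 Female rats (180-200 g) given 100 μmol/kg ip in saline with 0.1% sodium metabisulfite. Killed at 15 or 45 min; striatum dissected, frozen on dry ice and kept at -80 °C. Drug level measured by HPLC with electrochemical detection, mobile phase 0.1 M phosphate-acetate pH 4.5, against a standard. Corrected for 78.8% recovery from spiked brain. Mean ± SEM, n = 8.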

Rattus norvegicus [6] = assay: Effect on DOPAC metabolism was determined by measuring concentration of DOPAC at a time interval of 45 minutes after ip administration of 100 umol/kg of compound; assay type: functional, organism-based; procedure, shortened: as §2
Rattus norvegicus [7] = assay: Effect on HVA metabolism was determined by measuring concentration of HVA at a time interval of 0 minutes after ip administration of 100 umol/kg of compound; assay type: functional, organism-based
Rattus norvegicus [8] = assay: Effect on 6,7-dihydroxy-3-chromanamine metabolism was determined by measuring concentration of 6,7-dihydroxy-3-chromanamine at a time interval of 45 min after ip administration of 100 umol/kg of compound; assay type: functional, organism-based; procedure, shortened: as §3
Rattus norvegicus [9] = assay: Effect on HVA metabolism was determined by measuring concentration of HVA at a time interval of 15 minutes after ip administration of 100 umol/kg of compound; assay type: functional, organism-based; procedure, shortened: as §2
Rattus norvegicus [10] = assay: Effect on HVA metabolism was determined by measuring concentration of HVA at a time interval of 45 minutes after ip administration of 100 umol/kg of compound; assay type: functional, organism-based; procedure, shortened: as §2
Rattus norvegicus [11] = assay: Effect on DOPAC metabolism was determined by measuring concentration of DOPAC at a time interval of 15 minutes after ip administration of 100 umol/kg of compound; assay type: functional, organism-based; procedure, shortened: as §2
Rattus norvegicus [12] = assay: Effect on DOPAC metabolism was determined by measuring concentration of DOPAC at a time interval of 0 minutes after ip administration of 100 umol/kg of compound; assay type: functional, organism-based
Rattus norvegicus [13] = assay: Effect on DA metabolism was determined by measuring concentration of DA at a time interval of 0 minutes after ip administration of 100 umol/kg of compound; assay type: functional, organism-based
Rattus norvegicus [14] = assay: Effect on DA metabolism was determined by measuring concentration of DA at a time interval of 45 min after ip administration of 100 umol/kg of compound; assay type: functional, organism-based; procedure, shortened: as §2

NC1CCc2cc(O)c(O)cc2C1 (centres undefined)
IC50 (Rattus norvegicus [1]): 24.5 nM | logP [2]: 1.88 | Ki (Rattus norvegicus [3]): 12 nM

NC1COc2cc(O)c(O)cc2C1 (centres undefined)
Concentration (Rattus norvegicus [4]): 10.5 µg/g | Concentration (Rattus norvegicus [5]): 0.34 nM/g | Concentration (Rattus norvegicus [6]): 1.02 µg/g | Concentration (Rattus norvegicus [7]): 0.91 µg/g | Concentration (Rattus norvegicus [8]): 0.2 nM/g | Concentration (Rattus norvegicus [9]): 0.83 µg/g | IC50 (Rattus norvegicus [1]): 259 nM | logP [2]: 1.39 | Concentration (Rattus norvegicus [10]): 1.02 µg/g | Concentration (Rattus norvegicus [11]): 0.97 µg/g | Concentration (Rattus norvegicus [12]): 1.05 µg/g | Concentration (Rattus norvegicus [13]): 9.87 µg/g | Ki (Rattus norvegicus [3]): 144 nM | Concentration (Rattus norvegicus [14]): 10.8 µg/g

CN1CCc2cccc3c2[C@H]1Cc1ccc(O)c(O)c1-3 [APOMORPHINE]
IC50 (Rattus norvegicus [1]): 22.6 nM | Ki (Rattus norvegicus [3]): 10.5 nM
